Screening results: PubChem, several laboratories
HCT116 bCat-KO: beta-catenin-lacking colon tumor cell growth suppression. HCT116 beta-catenin knockout viability, CellTiter-Glo, 60 h; hits give low values. viability, % at 10 µM. 1.5% of 140,000 active. AID 818;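 active means viability at or under a set limit, the compound median less 4 SD, cut at about 6% in these data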;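 further: 0% = Hyamine 1622 control at 20 µM and 100% = untreated cell control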
H69AR inhibit: blocks growth of human H69AR lung tumor cells. H69AR lung tumor viability, ATP luminescence, 72 h; hits give low values. viability, % at 10 µM. 6% of 85,000 active;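 active means viability at or below 40%; inactive means viability above 40%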;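 further: multidrug resistant small cell line overexpressing MRP-1 efflux transporter; 100% = mean luminescence of untreated control wells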
HUVEC prolif 384: inhibitors of human endothelial cell proliferation; 1.1% of 86,000 active; HUVEC proliferation, CellTiter-Glo luminescence, 72 h; hits give low values; viability, % at 10 µM (by protocol);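 active means viability at or below 30%; inactive means viability above 30%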;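 further: 100% = median luminescence of DMSO-only cell control wells on each plate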
HCT116 PTEN-null: growth suppressors of cells with PTEN tumor suppressor deletion; HCT116 PTEN-null viability, CellTiter-Glo, 60 h; hits give low values; viability, % at 10 µM; 1.2% of 140,000 active;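 active means viability at or below a set limit, 4 SD under the median of all tested compounds, cut at about 3.7% in these data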;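 further: PTEN knockout HCT116 line with beta catenin targeted HCT116 as companion control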
Fibroblast inh: blocks proliferation of human lung fibroblasts; LL 47 human lung fibroblast viability, ATP luminescence; hits give low values; 1.1% of 85,000 active; viability, % at 10 µM;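 active means viability at or below 50% in the single dose screen; inactive means viability above 50%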;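 further: compound exposure lasted 72 h before the ATP readout; 100% = median luminescence of untreated cell-only wells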
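Material: human LL 47 lung fibroblast cells; quantity: 1,150 cells/well; medium: IMEM plus 15% FBS; doses: 0.1% DMSO in all compound wells; timing: overnight attachment after seeding, then 72 h compound exposure at 37 °C; detection: CellTiter-Glo luminescence; measure: % viability of median cell-only signal; controls: cell-only wells, no compound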
PTK2B oligo ant: blocks oligomerization of human Pyk2 in cells; Q14289; 0.83% of 99,000 active; AID 1347419; Q293 cells, Pyk2 FERM NanoBiT luminescence; hits give low values; z-score (the deposit names both 25 µM and 10 µM);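 active means Z-score of -3 or lower, scaled per plate to the spread of control and sample wells; inactive means z-score above -3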;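 further: negative z-score means lost luminescence so less FERM oligomerization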
* = called active by the depositor; / = not tested or not shown. Shown is part of a subset that was picked to be rich in hits.

SMILES	HCT116 bCat-KO	H69AR inhibit	HUVEC prolif 384	HCT116 PTEN-null	Fibroblast inh	PTK2B oligo ant
O=C(Nc1ccc(Cl)cc1C(=O)NCCN1CCOCC1)c1ccc(Cl)cc1Cl	91	38*	77	107	92	-0.42
COc1ccc(Cn2c(SCc3cc(C)ccc3C)nc3cc(OC)c(OC)cc3c2=N)cc1	1.9*	/	/	1.4*	/	-0.36
Cc1cc2c(cc(C(=O)OCC(=O)NCc3ccco3)n2C)s1	25	27*	58	27	71	0.39
CCOC(=O)C1=C(CSc2nc3ccccc3s2)NC(=O)NC1c1ccc(OC)cc1 (stereo unspecified)	5.7*	/	/	21	/	-2.1
Cc1cc2c(=O)n(Cc3ccco3)c(SCC(=O)c3ccc(Cl)s3)nc2s1	71	13*	82	70	100	0.21
O=C(Nc1ccc(F)cc1)c1nsc(Cl)c1Cl	84	37*	87	81	100	1.1
CCOc1cc2[nH]c(=O)n(Cc3ccc(C(=O)NCCOC)cc3)c(=O)c2cc1OCC	103	90	96	97	99	/
Cc1cc(Nc2ccc(Br)c(C)c2)n2nc(C)nc2n1	78	47	85	70	102	/
Cn1c(=O)n(C)c2cc(NC(=O)CCl)ccc21	8	1.5*	54	5	42*	-0.54
CCOC(=O)N1CCN(C(=O)c2ccc3c(=O)n(CCc4ccccc4)c(=S)[nH]c3c2)CC1	20	10*	44	26	76	-0.16
Cc1nn(-c2ccccc2)c(C)c1/C=N/NC(=O)c1cc(-c2ccccc2)n[nH]1	22	/	/	16	/	-3*
CCOc1cc(C2/C(=C(/O)c3ccc(OC(C)C)cc3)C(=O)C(=O)N2CCCOC)ccc1O (stereo unspecified)	100	90	102	103	106	0.65
Fc1ccc(CSc2nsc(SCc3ccc(F)cc3)n2)cc1	86	90	100	84	88	0.66
CC1=C(OC(=O)C(C)(C)C)C(C)(C)C(c2ccccc2)OC1=O (stereo unspecified)	83	/	/	78	/	/
Clc1ccc2[nH]cc(-c3nnnn3-c3ccc4ccccc4c3)c2c1	34	/	/	26	/	-3.2*
CCCCNC(=O)c1onc(CCl)c1C(=O)OC	79	/	/	82	/	/
Cc1cc(NCCCN)nc(-c2ccccc2O)n1	61	21*	98	64	100	-0.97
CCOC(=O)c1cc(CC)sc1NC(=O)CCC(=O)O	95	85	92	96	91	0.22
CCCCC(=O)Nc1ccc(NC(=O)c2ccc(C)c([N+](=O)[O-])c2)cc1OC	95	/	/	97	/	/
CCCCCn1c(N2CCN(c3cccc(Cl)c3)CC2)nc2c1c(=O)[nH]c(=O)n2C	65	59	85	56	99	0.39
COC(=O)c1ccc(CSc2nc3ccccc3c(=O)n2Cc2ccco2)o1	74	91	88	75	102	-0.76
C(=C1/CCCC2=C1Nc1ncnn1C2c1ccccc1)/c1ccccc1 (stereo unspecified)	1.5*	0.8*	13*	1.5*	4.1*	/
CCOC(=O)Cc1cc(=O)c2c(=O)n(-c3ccccc3)[nH]c2[nH]1	95	104	105	102	102	1.5
COc1ccc(-c2cnnn2-c2ccc(NC(=O)c3ccc(S(=O)(=O)N4CCCCC4)cc3)cc2)cc1	81	/	/	75	/	0.52
CC(=O)C1=C(O)C(=O)N(c2nccs2)C1c1ccccc1 (stereo unspecified)	107	100	97	97	97	0.5
SMILES	HCT116 bCat-KO	H69AR inhibit	HUVEC prolif 384	HCT116 PTEN-null	Fibroblast inh	PTK2B oligo ant
CCOc1cc(/C=N/N=C(N)N)ccc1OCc1ccc(Cl)cc1	1.3*	/	/	1.2*	/	0.52
CCOC(=O)/C=C/C(=O)Nc1cccc([N+](=O)[O-])c1	91	/	/	105	/	/
Cc1cc(N/N=C/c2ccc(O)c(C)c2O)nc(-c2ccccc2O)n1	1.7*	/	/	1.8*	/	/
Cc1ccc(S(=O)(=O)/N=C2/C=C(Sc3ncn[nH]3)C(=O)c3ccccc32)cc1	31	/	/	67	/	-3.2*
COC(=O)c1ccc(C(=O)OC)c(NC(=O)CSc2cccc[n+]2[O-])c1	60	2.2*	90	60	98	0.3
O=C(O)c1ccccc1Nc1ccccc1C(=O)O	95	/	/	97	/	0.36
COc1ccc(C2C3=C(Nc4ncnn42)c2ccccc2CC3)cc1OC (stereo unspecified)	56	100	69	58	95	/
COc1cc(C(=O)OCCNC(=O)c2ccncc2)cc(OC)c1OC	93	/	/	88	/	/
O=C(COc1ccccc1)Nc1ccc(OC(F)(F)C(F)F)c(NC(=O)COc2ccccc2)c1	64	/	/	70	/	1.3
CC1CCN(CC(=O)N2c3ccccc3CCc3ccccc32)CC1	0.8*	/	/	0.8*	/	1.6
OC(CN1CCN(c2ccccc2)CC1)c1c[nH]c2ccccc12 (stereo unspecified)	86	38*	87	79	87	-0.37
CN(C)C(=O)c1c2c(nc3ccccc13)-c1ccccc1CC2	88	/	/	89	/	-0.31
CCOC(=O)c1c(NC(=O)c2cc(C(C)C)on2)sc(C(C)=O)c1C	18	66	59	40	99	-0.64
CCN(CC)c1ccc(/C=c2/sc3nnc(-c4ccccc4C)n3c2=O)cc1	100	20*	68	102	88	-0.58
Cc1ccc(Cn2ncc(Cl)c(Cl)c2=O)cc1	2.7*	/	/	1.7*	/	0.14
Cc1ccc(S(=O)(=O)Cc2ccc(C(=O)N3CCN(c4ccc(F)cc4)CC3)o2)cc1	35	20*	64	26	78	/
O=C(Nc1ccc2oc(-c3ccccc3F)nc2c1)c1ccc2c(c1)OCCO2	48	/	/	29	/	-3.1*
CCOc1ccc(-c2cc(NC(=O)Cn3ncc4c3-c3ccccc3OC4)on2)cc1OCC	82	30*	50	91	94	/
Oc1ccc(-c2nc3c4c(ncn3n2)-c2ccccc2CC42CCCC2)cc1	3.0*	/	/	2.6*	/	/
CCc1c(C#N)c(SCCC(=O)Nc2ccc(F)cc2)nc2c1C(=O)CC(C)(C)C2	10	/	/	9	/	-3.2*
O=C(CCNc1cccc(Cl)c1)c1ccco1	50	2.2*	92	38	97	0.01
CC(C)=CCC/C(C)=C/CCC(C)NCCN1CCNCC1 (stereo unspecified)	1.8*	52	61	1.8*	14*	/
CCOc1ccc(NC(=O)c2ccccc2NC(=O)CN(C)CC(=O)Nc2ccc(C)cc2)cc1	90	37*	67	94	86	-2.8
O=C(c1ccco1)N1CCN=C1SCc1ccc(F)cc1	115	106	102	108	107	/
O=C1COc2ccc(C(=O)CSc3nnc(Cc4cccs4)n3-c3ccc(Cl)cc3)cc2N1	80	27*	83	77	98	0.14
COC(=O)C1Cc2c([nH]c3ccccc23)C(C)N1 (stereo unspecified)	97	99	91	100	101	0.1
COc1ccc(CCNC(=O)COC(=O)/C=C/c2ccc(OCC#N)c(OC)c2)cc1OC	99	/	/	92	/	-0.07
O=C(/C=C/c1ccccc1)NC(=S)Nc1ccc2c3c(cccc13)CC2	85	/	/	93	/	/
